Data as given in ChEMBL document CHEMBL1932971, “Synthesis of uriedo and thiouriedo derivatives of peptide conjugated heterocycles - A new class of promising antimicrobials” (2012).
Values after ≈ are worked out from the molar mass of the structure shown. Numbered stars: 1 amine (or outer) side, 2 acyl side, 3 side chain; on linkers, the order of the positions; unused ones are H or OH. Peptide text beside a SMILES is read from it. * marks the point of attachment. Piperazinyl(4-(2,3-Cl2Ph)) = Clc1cccc(N2CCN(*)CC2)c1Cl; Thiocarbamoyl(N-4-ClPh) = S=C(Nc1ccc(Cl)cc1)*; Thiocarbamoyl(N-2-FPh) = Fc1ccccc1NC(=S)*; NH(4-Cl-phenyl) = Clc1ccc(N*)cc1; X1 = Fc1ccc2c(C3CCN(*)CC3)noc2c1; NH(2-F-phenyl) = Fc1ccccc1N*; CO = O=C([*:1])[*:2]

Tests used:
Format in all cases: functional
Escherichia coli [1] = assay: Antibacterial activity against Escherichia coli at 30 ug/ml after 24 hrs by agar well diffusion method; settings: read-out: DIZ
How it was run: (§1)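 Agar well diffusion. Inocula were grown in nutrient broth at 37 °C for 24 h, then subcultured in nutrient broth at room temperature. Compounds were made as a 1 mg/mL DMSO stock and diluted to 30 µg/mL final. Nutrient agar plates were spread-inoculated and 6 mm wells each got 0.1 mL. Controls were amoxicillin (reference) and DMSO (negative). Incubation was 24 h at 37 °C. Inhibition zone was measured in mm as the mean of three determinations.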

Xanthomonas oryzae [2] = assay: Antibacterial activity against Xanthomonas oryzae at 30 ug/ml after 24 hrs by agar well diffusion method; settings: read-out: DIZ
Klebsiella pneumoniae [3] = assay: Antibacterial activity against Klebsiella pneumoniae at 30 ug/ml after 24 hrs by agar well diffusion method; settings: read-out: DIZ; how it was run: as §1
Staphylococcus aureus [4] = assay: Antibacterial activity against coagulase-positive Staphylococcus aureus at 30 ug/ml after 24 hrs by agar well diffusion method; settings: read-out: DIZ; how it was run: as §1
Escherichia coli [5] = assay: Antibacterial activity against Escherichia coli after 24 hrs by microdilution method
Xanthomonas oryzae [6] = assay: Antibacterial activity against Xanthomonas oryzae after 24 hrs by microdilution method
Klebsiella pneumoniae [7] = assay: Antibacterial activity against Klebsiella pneumoniae after 24 hrs by microdilution method
Staphylococcus aureus [8] = assay: Antibacterial activity against coagulase-positive Staphylococcus aureus after 24 hrs by microdilution method
Aspergillus niger [9] = assay: Antifungal activity against Aspergillus niger at 30 ug/ml after 72 hrs by agar well diffusion method; settings: read-out: DIZ
How it was run: (§2)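 Fungal well diffusion. Inocula were subcultured in nutrient broth for one day, then spread on solidified medium. Compounds were made as a 1 mg/mL DMSO stock and diluted to 30 µg/mL final. Each 6 mm well got 0.1 mL. Controls were bavistin (reference) and DMSO (negative). Plates stood for 3 days at room temperature. Inhibition zone was measured in mm as the mean of three determinations.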

Aspergillus flavus [10] = assay: Antifungal activity against Aspergillus flavus at 30 ug/ml after 72 hrs by agar well diffusion method; settings: read-out: DIZ; how it was run: as §2
Fusarium oxysporum [11] = assay: Antifungal activity against Fusarium oxysporum at 30 ug/ml after 72 hrs by agar well diffusion method; settings: read-out: DIZ; how it was run: as §2
Aspergillus niger [12] = assay: Antifungal activity against Aspergillus niger after 72 hrs by microdilution method
Aspergillus flavus [13] = assay: Antifungal activity against Aspergillus flavus after 72 hrs by microdilution method
Fusarium oxysporum [14] = assay: Antifungal activity against Fusarium oxysporum after 72 hrs by microdilution method

SMILES	zone of inhibition at 30 µg/mL (Escherichia coli [1]) [mm]	zone of inhibition at 30 µg/mL (Xanthomonas oryzae [2]) [mm]	zone of inhibition at 30 µg/mL (Klebsiella pneumoniae [3]) [mm]	zone of inhibition at 30 µg/mL (Staphylococcus aureus [4]) [mm]	MIC (Escherichia coli [5]) [µg/mL]	MIC (Xanthomonas oryzae [6]) [µg/mL]	MIC (Klebsiella pneumoniae [7]) [µg/mL]	MIC (Staphylococcus aureus [8]) [µg/mL]	zone of inhibition at 30 µg/mL (Aspergillus niger [9]) [mm]	zone of inhibition at 30 µg/mL (Aspergillus flavus [10]) [mm]	zone of inhibition at 30 µg/mL (Fusarium oxysporum [11]) [mm]	MIC (Aspergillus niger [12]) [µg/mL]	MIC (Aspergillus flavus [13]) [µg/mL]	MIC (Fusarium oxysporum [14]) [µg/mL]
CC(C)[C@H](NC(=O)CNC(=S)Nc1ccc(Cl)cc1)C(=O)NCC(=O)N[C@H](C(=O)N1CCC[C@H]1C(=O)N1CCC(c2noc3cc(F)ccc23)CC1)C(C)C ({Thiocarbamoyl(N-4-ClPh)}-GVGVP-X1)	31	32	30	28	8.75 (≈ 10.9 µM)	8 (≈ 10 µM)	6.5 (≈ 8.13 µM)	8 (≈ 10 µM)	34	30	31	6 (≈ 7.51 µM)	6.75 (≈ 8.44 µM)	8 (≈ 10 µM)
CC(C)[C@H](NC(=O)CNC(=S)Nc1ccc(Cl)cc1)C(=O)NCC(=O)N[C@H](C(=O)N1CCC[C@H]1C(=O)N1CCN(c2cccc(Cl)c2Cl)CC1)C(C)C ({Thiocarbamoyl(N-4-ClPh)}-GVGVP-{Piperazinyl(4-(2,3-Cl2Ph))})	29	31	24	26	9.5 (≈ 11.7 µM)	8.75 (≈ 10.8 µM)	7 (≈ 8.64 µM)	9 (≈ 11.1 µM)	32	24	29	6.75 (≈ 8.33 µM)	7.75 (≈ 9.56 µM)	8.75 (≈ 10.8 µM)
O=C(CNC(=S)Nc1ccccc1F)NCC(=O)N[C@@H](Cc1ccccc1)C(=O)N1CCC[C@H]1C(=O)N1CCC(c2noc3cc(F)ccc23)CC1 ({Thiocarbamoyl(N-2-FPh)}-GGFP-X1)	32	30	28	26	11.5 (≈ 15.7 µM)	8.5 (≈ 11.6 µM)	8.25 (≈ 11.3 µM)	10.2 (≈ 14 µM)	35	30	32	8.5 (≈ 11.6 µM)	12.2 (≈ 16.7 µM)	13.2 (≈ 18.1 µM)
O=C(CNC(=O)Nc1ccccc1F)N[C@@H](Cc1ccccc1)C(=O)NCC(=O)N[C@@H](Cc1ccccc1)C(=O)N1CCC[C@H]1C(=O)N1CCN(c2cccc(Cl)c2Cl)CC1 ({NH(2-F-phenyl)-CO}-GFGFP-{Piperazinyl(4-(2,3-Cl2Ph))})	37	38	35	33	5.5 (≈ 6.29 µM)	5.75 (≈ 6.58 µM)	4 (≈ 4.58 µM)	5 (≈ 5.72 µM)	39	34	34	4 (≈ 4.58 µM)	5.25 (≈ 6.01 µM)	5 (≈ 5.72 µM)
CC[C@H](C)[C@H](NC(=O)CNC(=O)CNC(=O)Nc1ccccc1F)C(=O)N1CCC[C@H]1C(=O)N1CCN(c2cccc(Cl)c2Cl)CC1 ({NH(2-F-phenyl)-CO}-GGIP-{Piperazinyl(4-(2,3-Cl2Ph))})	29	26	23	24	13 (≈ 18.8 µM)	10 (≈ 14.4 µM)	10 (≈ 14.4 µM)	12 (≈ 17.3 µM)	32	28	30	11 (≈ 15.9 µM)	14 (≈ 20.2 µM)	15 (≈ 21.7 µM)
O=C(CNC(=O)Nc1ccccc1F)N[C@@H](Cc1ccccc1)C(=O)NCC(=O)N[C@@H](Cc1ccccc1)C(=O)N1CCC[C@H]1C(=O)N1CCC(c2noc3cc(F)ccc23)CC1 ({NH(2-F-phenyl)-CO}-GFGFP-X1)	39	40	36	34	5 (≈ 5.79 µM)	5 (≈ 5.79 µM)	3.25 (≈ 3.77 µM)	4.25 (≈ 4.93 µM)	40	35	39	3.25 (≈ 3.77 µM)	4.75 (≈ 5.5 µM)	4.25 (≈ 4.93 µM)
CC(C)[C@H](NC(=O)CNC(=O)Nc1ccccc1F)C(=O)NCC(=O)N[C@H](C(=O)N1CCC[C@H]1C(=O)N1CCC(c2noc3cc(F)ccc23)CC1)C(C)C ({NH(2-F-phenyl)-CO}-GVGVP-X1)	34	35	33	30	7.75 (≈ 10.1 µM)	6.75 (≈ 8.8 µM)	5.25 (≈ 6.85 µM)	6.75 (≈ 8.8 µM)	36	32	33	5 (≈ 6.52 µM)	5.75 (≈ 7.5 µM)	7 (≈ 9.13 µM)
O=C(CNC(=S)Nc1ccc(Cl)cc1)N[C@@H](Cc1ccccc1)C(=O)NCC(=O)N[C@@H](Cc1ccccc1)C(=O)N1CCC[C@H]1C(=O)N1CCC(c2noc3cc(F)ccc23)CC1 ({Thiocarbamoyl(N-4-ClPh)}-GFGFP-X1)	35	36	34	32	6 (≈ 6.7 µM)	6.25 (≈ 6.98 µM)	4.5 (≈ 5.03 µM)	5.75 (≈ 6.42 µM)	39	32	36	4.5 (≈ 5.03 µM)	6 (≈ 6.7 µM)	5.75 (≈ 6.42 µM)
O=C(CNC(=O)Nc1ccc(Cl)cc1)N[C@@H](Cc1ccccc1)C(=O)NCC(=O)N[C@@H](Cc1ccccc1)C(=O)N1CCC[C@H]1C(=O)N1CCC(c2noc3cc(F)ccc23)CC1 ({NH(4-Cl-phenyl)-CO}-GFGFP-X1)	34	35	33	31	6.25 (≈ 7.11 µM)	6.5 (≈ 7.39 µM)	4.75 (≈ 5.4 µM)	6 (≈ 6.82 µM)	38	31	35	4.75 (≈ 5.4 µM)	6.25 (≈ 7.11 µM)	6 (≈ 6.82 µM)
O=C(CNC(=O)Nc1ccccc1F)NCC(=O)N[C@@H](Cc1ccccc1)C(=O)N1CCC[C@H]1C(=O)N1CCC(c2noc3cc(F)ccc23)CC1 ({NH(2-F-phenyl)-CO}-GGFP-X1)	31	29	27	25	12 (≈ 16.8 µM)	9 (≈ 12.6 µM)	9 (≈ 12.6 µM)	11 (≈ 15.4 µM)	34	29	31	9 (≈ 12.6 µM)	13 (≈ 18.2 µM)	14 (≈ 19.6 µM)
